Experimental findings from ChEMBL document CHEMBL5356931, “Medicinal chemistry approaches to target the MNK-eIF4E axis in cancer” (RSC Med Chem, 2023) are described below.

Converted amounts (≈) assume the structure as drawn.

Data set [1] deals with K562. The data set can be described thus: animal or person. Particulars: Mus musculus, K562, read-out: TGI.
Data set [2] deals with K562. The data set can be described thus: animal or person. Particulars: Mus musculus, K562, read-out: TGI. The source holds these as a separate data set.
The nature of data set [3]: Drug exposure in mouse at 5 mg/kg,po. In kind it is ADME, organism-based. The arrangement: dose 5 mg/kg, route po. As to conditions: in vivo. A digest of the protocol: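 Mice received a single oral dose of 5 mg kg⁻¹. Exposure was described by oral bioavailability F (%), Cmax (ng mL⁻¹) and AUC0−t (last) (ng h mL⁻¹).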
Data set [4] concerns the target MAP kinase-interacting serine/threonine-protein kinase 1 (Homo sapiens) (UniProt Q9BUB5). The data set can be described thus: Inhibition of MNK1 (unknown origin) relative to control. As to conditions: concentration not given here.
Data set [5] has as its target T1, Eukaryotic translation initiation factor 4E (Homo sapiens, UniProt P06730). The data set can be described thus: Inhibition of eIF4E phosphorylation in human HeLa cells. In kind it is cell-based.
Data set [6] has as its target T2, Tyrosine-protein kinase ABL1 (Homo sapiens, UniProt P00519). The data set can be described thus: Inhibition of ABL1 (unknown origin) relative to control. Particulars: concentration not given here.
In data set [7] the target is T3, Receptor-type tyrosine-protein kinase FLT3 (Homo sapiens, UniProt P36888).
T3 sequence (P36888 whole entry): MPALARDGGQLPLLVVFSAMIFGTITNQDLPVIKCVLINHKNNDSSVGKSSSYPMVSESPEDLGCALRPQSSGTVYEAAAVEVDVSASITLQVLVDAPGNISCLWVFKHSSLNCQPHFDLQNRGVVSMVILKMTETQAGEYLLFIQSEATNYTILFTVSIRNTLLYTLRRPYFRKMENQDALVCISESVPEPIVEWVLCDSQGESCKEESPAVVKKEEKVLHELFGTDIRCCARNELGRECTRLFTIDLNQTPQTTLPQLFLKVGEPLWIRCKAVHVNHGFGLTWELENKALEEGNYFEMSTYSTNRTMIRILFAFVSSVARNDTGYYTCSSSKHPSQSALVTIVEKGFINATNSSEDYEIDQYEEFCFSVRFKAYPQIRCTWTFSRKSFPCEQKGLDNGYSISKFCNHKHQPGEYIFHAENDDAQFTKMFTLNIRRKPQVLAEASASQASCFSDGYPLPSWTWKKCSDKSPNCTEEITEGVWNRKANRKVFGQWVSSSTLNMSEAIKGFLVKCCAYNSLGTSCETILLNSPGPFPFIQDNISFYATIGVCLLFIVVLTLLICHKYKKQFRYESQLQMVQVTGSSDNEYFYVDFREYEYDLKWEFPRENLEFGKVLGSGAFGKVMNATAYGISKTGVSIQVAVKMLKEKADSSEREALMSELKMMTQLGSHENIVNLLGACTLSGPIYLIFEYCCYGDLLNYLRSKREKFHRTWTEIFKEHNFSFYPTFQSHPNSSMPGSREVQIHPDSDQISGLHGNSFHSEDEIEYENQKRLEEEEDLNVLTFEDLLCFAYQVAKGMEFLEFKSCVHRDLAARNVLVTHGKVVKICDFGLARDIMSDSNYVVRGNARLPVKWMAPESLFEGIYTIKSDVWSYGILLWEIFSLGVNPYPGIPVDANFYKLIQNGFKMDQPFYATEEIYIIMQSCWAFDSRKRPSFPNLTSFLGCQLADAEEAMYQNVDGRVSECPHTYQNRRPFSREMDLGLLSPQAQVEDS
The data set can be described thus: Inhibition of FLT3 (unknown origin).

Data set [8] deals with Vascular endothelial growth factor receptor 2 (Homo sapiens, UniProt P35968). The data set can be described thus: Inhibition of VEGFR2 (unknown origin).
Sequence of Vascular endothelial growth factor receptor 2 (P35968 whole entry): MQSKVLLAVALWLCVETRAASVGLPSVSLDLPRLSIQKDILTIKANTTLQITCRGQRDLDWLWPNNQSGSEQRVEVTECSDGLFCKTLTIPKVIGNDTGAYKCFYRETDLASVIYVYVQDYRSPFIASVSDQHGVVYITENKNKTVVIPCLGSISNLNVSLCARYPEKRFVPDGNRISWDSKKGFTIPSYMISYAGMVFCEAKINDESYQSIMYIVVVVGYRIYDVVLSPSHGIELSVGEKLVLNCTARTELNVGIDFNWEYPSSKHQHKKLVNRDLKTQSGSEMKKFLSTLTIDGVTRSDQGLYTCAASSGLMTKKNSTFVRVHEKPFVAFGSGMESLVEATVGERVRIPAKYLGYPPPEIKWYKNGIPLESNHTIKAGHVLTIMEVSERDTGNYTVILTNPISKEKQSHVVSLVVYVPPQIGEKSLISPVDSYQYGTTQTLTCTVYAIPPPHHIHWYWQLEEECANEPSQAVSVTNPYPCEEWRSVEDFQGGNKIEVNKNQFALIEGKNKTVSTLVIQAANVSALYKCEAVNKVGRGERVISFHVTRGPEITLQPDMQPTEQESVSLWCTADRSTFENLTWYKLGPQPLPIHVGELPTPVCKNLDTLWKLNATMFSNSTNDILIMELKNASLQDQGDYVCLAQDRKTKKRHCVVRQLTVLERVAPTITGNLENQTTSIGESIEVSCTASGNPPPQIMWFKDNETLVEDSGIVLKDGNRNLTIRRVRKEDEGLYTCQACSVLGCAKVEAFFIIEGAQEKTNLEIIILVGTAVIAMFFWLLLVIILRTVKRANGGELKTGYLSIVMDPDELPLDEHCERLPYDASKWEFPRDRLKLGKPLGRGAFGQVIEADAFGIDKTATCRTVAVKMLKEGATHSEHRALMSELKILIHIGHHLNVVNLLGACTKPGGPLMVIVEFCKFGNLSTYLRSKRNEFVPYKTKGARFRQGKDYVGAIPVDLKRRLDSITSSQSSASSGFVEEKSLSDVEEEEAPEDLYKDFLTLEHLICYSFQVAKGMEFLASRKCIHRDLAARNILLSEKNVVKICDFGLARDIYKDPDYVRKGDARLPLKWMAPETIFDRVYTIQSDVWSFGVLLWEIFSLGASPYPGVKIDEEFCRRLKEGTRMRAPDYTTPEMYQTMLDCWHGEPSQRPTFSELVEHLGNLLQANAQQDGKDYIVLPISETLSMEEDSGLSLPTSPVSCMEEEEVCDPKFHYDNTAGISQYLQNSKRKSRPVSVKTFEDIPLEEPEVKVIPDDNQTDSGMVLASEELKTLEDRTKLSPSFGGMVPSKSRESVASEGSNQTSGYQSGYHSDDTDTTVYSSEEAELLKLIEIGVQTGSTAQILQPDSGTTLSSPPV
Data set [9] concerns the target Proto-oncogene tyrosine-protein kinase receptor Ret (Homo sapiens, UniProt P07949). The data set can be described thus: Inhibition of RET (unknown origin).
Data set [10] concerns the target T2, Tyrosine-protein kinase ABL1. The data set can be described thus: Inhibition of ABL1 (unknown origin).
Data set [11] is described as follows: Solubility of the compound. In kind it is physicochemical.
The target of data set [12] is T1, Eukaryotic translation initiation factor 4E. The data set can be described thus: Binding affinity to eIF4E (unknown origin) assessed as dissociation constant.
Data set [13] can be described thus: Solubility of compound at pH 7.4. The class given is physicochemical. As to conditions: buffer.
Data set [14] addresses MAP kinase-interacting serine/threonine-protein kinase 2 (Homo sapiens, UniProt Q9HBH9). The data set can be described thus: Inhibition of MNK2 (unknown origin).
Data set [15] in a line: Half life in CD-1 mouse at 5 mg/kg, iv. The class given is ADME, organism-based, CD1. As to conditions: in vivo.

T2 sequence (P00519 whole entry): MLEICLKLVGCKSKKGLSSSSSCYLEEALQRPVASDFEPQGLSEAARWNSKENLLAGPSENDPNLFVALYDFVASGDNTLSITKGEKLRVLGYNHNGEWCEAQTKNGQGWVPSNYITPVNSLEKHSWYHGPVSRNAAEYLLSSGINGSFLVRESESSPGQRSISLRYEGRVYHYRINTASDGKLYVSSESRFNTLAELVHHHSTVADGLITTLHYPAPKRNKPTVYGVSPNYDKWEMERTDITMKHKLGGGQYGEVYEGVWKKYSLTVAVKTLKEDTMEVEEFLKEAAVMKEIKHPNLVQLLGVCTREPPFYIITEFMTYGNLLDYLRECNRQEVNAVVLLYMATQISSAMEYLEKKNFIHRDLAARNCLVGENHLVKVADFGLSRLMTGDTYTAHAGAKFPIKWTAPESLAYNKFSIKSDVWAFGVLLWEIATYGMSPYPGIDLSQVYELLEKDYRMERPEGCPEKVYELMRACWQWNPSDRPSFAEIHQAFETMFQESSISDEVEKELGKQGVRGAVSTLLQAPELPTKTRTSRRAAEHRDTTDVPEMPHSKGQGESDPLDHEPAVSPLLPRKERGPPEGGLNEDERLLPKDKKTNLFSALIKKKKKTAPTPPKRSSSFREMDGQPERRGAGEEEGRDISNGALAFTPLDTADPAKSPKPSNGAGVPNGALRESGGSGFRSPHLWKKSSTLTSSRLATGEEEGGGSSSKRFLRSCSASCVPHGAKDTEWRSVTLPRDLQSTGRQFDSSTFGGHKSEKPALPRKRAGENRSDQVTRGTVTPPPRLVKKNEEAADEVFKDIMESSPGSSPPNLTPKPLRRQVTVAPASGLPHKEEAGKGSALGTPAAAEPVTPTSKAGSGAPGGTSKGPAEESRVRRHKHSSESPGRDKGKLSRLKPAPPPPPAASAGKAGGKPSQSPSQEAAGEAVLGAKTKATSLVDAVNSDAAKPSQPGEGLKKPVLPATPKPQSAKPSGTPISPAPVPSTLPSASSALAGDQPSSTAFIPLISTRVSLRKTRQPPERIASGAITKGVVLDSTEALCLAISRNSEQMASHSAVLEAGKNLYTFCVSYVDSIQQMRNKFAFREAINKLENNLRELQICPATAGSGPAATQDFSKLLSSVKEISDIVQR
T1 sequence (P06730 whole entry): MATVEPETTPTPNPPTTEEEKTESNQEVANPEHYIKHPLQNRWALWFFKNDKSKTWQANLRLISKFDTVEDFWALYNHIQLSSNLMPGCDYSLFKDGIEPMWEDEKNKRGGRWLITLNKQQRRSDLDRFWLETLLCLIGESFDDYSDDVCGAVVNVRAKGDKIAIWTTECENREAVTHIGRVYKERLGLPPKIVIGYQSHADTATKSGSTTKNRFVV
Sequence of MAP kinase-interacting serine/threonine-protein kinase 2 (Q9HBH9 whole entry): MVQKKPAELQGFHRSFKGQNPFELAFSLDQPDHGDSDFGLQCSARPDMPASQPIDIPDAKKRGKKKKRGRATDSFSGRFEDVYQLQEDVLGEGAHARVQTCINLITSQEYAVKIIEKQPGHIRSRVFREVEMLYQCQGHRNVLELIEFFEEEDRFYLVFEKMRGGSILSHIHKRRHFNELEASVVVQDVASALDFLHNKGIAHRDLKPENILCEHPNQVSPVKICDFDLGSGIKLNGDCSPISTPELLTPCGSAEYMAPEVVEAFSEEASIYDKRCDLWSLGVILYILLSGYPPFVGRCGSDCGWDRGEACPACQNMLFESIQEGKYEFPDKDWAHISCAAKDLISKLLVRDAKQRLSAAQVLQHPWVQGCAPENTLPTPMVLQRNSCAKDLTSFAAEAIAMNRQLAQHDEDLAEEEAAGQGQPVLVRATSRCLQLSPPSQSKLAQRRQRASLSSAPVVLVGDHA
Sequence of Proto-oncogene tyrosine-protein kinase receptor Ret (P07949 whole entry): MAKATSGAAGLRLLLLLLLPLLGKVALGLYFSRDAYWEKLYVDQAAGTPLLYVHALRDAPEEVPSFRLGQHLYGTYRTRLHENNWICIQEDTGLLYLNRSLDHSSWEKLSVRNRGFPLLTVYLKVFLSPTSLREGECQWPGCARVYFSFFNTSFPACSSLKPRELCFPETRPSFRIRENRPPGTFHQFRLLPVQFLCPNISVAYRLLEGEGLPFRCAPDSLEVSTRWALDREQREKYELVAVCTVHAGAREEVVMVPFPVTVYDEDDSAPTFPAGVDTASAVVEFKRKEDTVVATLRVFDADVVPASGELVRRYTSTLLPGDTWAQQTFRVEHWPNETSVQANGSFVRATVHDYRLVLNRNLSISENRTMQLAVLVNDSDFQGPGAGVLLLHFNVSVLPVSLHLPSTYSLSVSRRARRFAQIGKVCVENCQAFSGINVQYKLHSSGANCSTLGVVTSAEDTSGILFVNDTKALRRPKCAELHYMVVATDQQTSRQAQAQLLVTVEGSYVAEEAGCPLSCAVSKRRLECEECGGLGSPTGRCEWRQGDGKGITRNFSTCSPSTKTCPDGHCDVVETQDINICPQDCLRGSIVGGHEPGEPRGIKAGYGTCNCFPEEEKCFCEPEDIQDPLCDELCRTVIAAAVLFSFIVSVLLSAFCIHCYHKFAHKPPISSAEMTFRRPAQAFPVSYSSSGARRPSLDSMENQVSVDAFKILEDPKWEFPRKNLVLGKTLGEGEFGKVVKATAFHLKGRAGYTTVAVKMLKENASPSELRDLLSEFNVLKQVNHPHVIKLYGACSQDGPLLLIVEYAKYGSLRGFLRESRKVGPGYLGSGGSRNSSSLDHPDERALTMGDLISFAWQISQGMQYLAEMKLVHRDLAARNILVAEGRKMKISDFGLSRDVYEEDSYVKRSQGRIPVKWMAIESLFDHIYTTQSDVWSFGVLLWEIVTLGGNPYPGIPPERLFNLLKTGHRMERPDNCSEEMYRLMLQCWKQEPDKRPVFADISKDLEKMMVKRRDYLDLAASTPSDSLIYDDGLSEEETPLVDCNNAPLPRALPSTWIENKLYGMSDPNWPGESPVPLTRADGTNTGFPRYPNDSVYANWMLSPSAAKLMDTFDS
Sequence of MAP kinase-interacting serine/threonine-protein kinase 1 (Homo sapiens) (Q9BUB5 whole entry, looked up): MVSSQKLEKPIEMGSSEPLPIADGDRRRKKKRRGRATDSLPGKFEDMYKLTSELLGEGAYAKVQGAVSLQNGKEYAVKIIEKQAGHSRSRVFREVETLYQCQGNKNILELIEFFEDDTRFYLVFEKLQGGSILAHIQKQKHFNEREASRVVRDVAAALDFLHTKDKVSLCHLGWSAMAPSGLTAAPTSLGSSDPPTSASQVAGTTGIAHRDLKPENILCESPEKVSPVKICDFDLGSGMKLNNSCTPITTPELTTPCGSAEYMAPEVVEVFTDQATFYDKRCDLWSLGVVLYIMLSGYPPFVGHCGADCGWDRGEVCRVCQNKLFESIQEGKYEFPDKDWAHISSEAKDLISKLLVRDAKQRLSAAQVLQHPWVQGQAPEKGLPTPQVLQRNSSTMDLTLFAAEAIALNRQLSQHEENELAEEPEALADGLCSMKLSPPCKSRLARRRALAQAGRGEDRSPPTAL

Consider `N#Cc1ccc(-c2cnc3ccc(-c4ccc(C(=O)N5CCOCC5)cc4)cn23)cc1` [TINODASERTIB], for which the inhibition in vivo at 50 mg/kg in the data set with K562 [1] was determined as 110%. For the same compound, the inhibition in vivo at 25 mg/kg with K562 [2] was 107%.
`CC(C)Oc1cc(-c2cncc(-c3cnn(C4COC4)c3)c2)ccc1C(N)=O`: in [3], the exposure (AUC) – broadly, the area under the concentration-time curve, a measure of exposure – came out at 2080 ng·h/mL. Further, in data set [4], the inhibition (commonly how much of the control response was suppressed) was > 90%. Inhibition in data set [5] was half-maximal at 200 nM (IC50).
Consider `CN1CCN(Cc2ccc(NC(=O)CNc3ccc(-c4ccc(NC(=O)C5CC5)nc4)cc3F)cc2C(F)(F)F)CC1`, for which the inhibition in data set [6] and in data set [4] was > 90% throughout. The IC50 (as a rule, the midpoint of a concentration-inhibition curve) was < 24 nM in [7], 280 nM in data set [5], < 24 nM in [8] and < 24 nM in data set [9].
Regarding `CCN1CCN(Cc2ccc(NC(=O)COc3ccc(-c4cccnc4)cc3)cc2C(F)(F)F)CC1`, the 50% inhibitory concentration (IC50) in data set [10] was > 10000 nM.
As to `CN1CCN(C(=O)c2ccc(-c3cn4c(-c5ccc(O)cc5)cnc4cn3)cc2)CC1`, in data set [11], the concentration in solution (solubility) came to 144 µg/mL (≈ 348 µM).
As for `NC(=O)c1ncn([C@@H]2O[C@H](CO)[C@@H](O)[C@H]2O)n1` [RIBAVIRIN], in data set [12], the Kd – broadly, the equilibrium constant for the complex coming apart – was 8400 nM.
As to `CC(C)Oc1cc(-c2cccnc2)ccc1C(N)=O`, the solubility (in general, the dissolved amount per volume that the medium holds) in [13] was 45 µg/mL (≈ 176 µM).
In the case of `CN1CCN(C(=O)c2ccc(-c3cn4c(-c5ccc(C(=O)NO)cc5)cnc4cn3)cc2)CC1`, the half-inhibitory concentration (IC50) in [14] is 30 nM.
`CCN1CCN(Cc2ccc(NC(=O)CNc3ccc(-c4ccc(NC(=O)C5CC5)nc4)cc3)cc2C(F)(F)F)CC1`: the half-life – broadly, the time needed for the level to fall by half in the phase considered – in data set [15] was 2.1 h. The concentration for half-maximal inhibition (IC50) in data set [7], in data set [8] and in [9] was < 24 nM throughout.
In the case of `CC(=O)N1CCN(C(=O)c2ccc(-c3cn4c(-c5ccc(O)cc5)cnc4cn3)cc2)CC1`, the solubility in data set [11] amounted to 144 µg/mL (≈ 326 µM).
The compound `O=C(c1ccc(-c2cn3c(-c4ccc(O)cc4)cnc3cn2)cc1)N1CCOCC1` had a solubility in [11] of 11.5 µg/mL (≈ 28.7 µM).
Compound `CN1CCN(C(=O)c2ccc(-c3ccc4ncc(-c5ccc(C#N)cc5)n4n3)cc2)CC1` showed a concentration for half-maximal inhibition (IC50) in [14] of 30 nM.
Regarding `CCN1CCN(Cc2ccc(NC(=O)CNc3ccc(-c4cccnc4)cc3)cc2C(F)(F)F)CC1`, the IC50 in [10] was > 10000 nM.
